A selection: hits, their analogues and other compounds. The true share with any hit is near 2.7%.
RBBP9 inh: inhibitors of human serine hydrolase RBBP9. O75884. recombinant RBBP9, FP-Rh probe fluorescence polarization. inhibition, % at 7.94 µM. 220,000 tested, 0.2% active. AID 1515;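 active = inhibition above the campaign mean of all tested compounds plus 3 SD, cut at about 14% in these data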;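 also: plate controls were DMSO wells with RBBP9 for no effect and wells lacking RBBP9 protein for full effect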
Target sequence (O75884 whole entry, looked up): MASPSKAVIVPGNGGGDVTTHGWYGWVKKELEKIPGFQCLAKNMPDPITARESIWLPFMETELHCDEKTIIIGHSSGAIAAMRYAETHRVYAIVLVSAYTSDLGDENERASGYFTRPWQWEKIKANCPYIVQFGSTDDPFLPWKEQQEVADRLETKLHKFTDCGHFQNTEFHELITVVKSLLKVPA
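Material: RBBP9 protein. Amount: RBBP9 at 2.5 µM in dispensed solution, before mixing. Schedule: 30 min then 45 min, 25 °C. Medium: Tris buffer pH 8.0, NaCl, Pluronic. Measured by: fluorescence polarization. Measure: percent inhibition from mP, scaled between DMSO and no-protein wells. Replication: one well per compound.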
PAFAH1B3 FP inh: blocks human PAF acetylhydrolase 1B catalytic subunit 3. Q15102. recombinant PAFAH1B3, FP-rhodamine probe, fluorescence polarization. inhibition, % at 3.39 µM. 340,000 tested, 0.28% active;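 active = inhibition above the screen-wide average of all tested compounds plus 3 SD, cut at about 25% in these data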;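 also: 0% = enzyme with DMSO only and 100% = wells lacking PAFAH1B3 protein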
Target sequence (Q15102 whole entry, looked up): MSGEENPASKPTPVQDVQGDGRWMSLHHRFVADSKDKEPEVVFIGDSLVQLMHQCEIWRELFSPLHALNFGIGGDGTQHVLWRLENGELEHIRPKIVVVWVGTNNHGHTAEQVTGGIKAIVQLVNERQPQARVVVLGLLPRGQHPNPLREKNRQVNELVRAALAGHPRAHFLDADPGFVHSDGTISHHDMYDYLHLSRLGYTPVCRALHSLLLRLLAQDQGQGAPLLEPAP
PAFAH2 FP inh: inhibitors of human PAFAH2; 340,000 tested, 0.99% active; inhibition, % at 3.39 µM; AID 492956; Q99487; recombinant PAFAH2, FP-rhodamine activity probe, fluorescence polarization;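 active = inhibition above the mean over all tested compounds plus 3 SD, cut at about 30% in these data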;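 also: inhibitors block probe labeling of enzyme so polarization drops; 0% = enzyme with DMSO and 100% = wells lacking PAFAH2 protein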
PAFAH1B2 FP inh: inhibitors of human PAFAH1B2; 340,000 tested, 1.2% active; recombinant PAFAH1B2, FP-rhodamine activity probe, fluorescence polarization; inhibition, % at 3.39 µM; AID 492953;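 active = inhibition above the mean of all tested compounds plus 3 SD, cut at about 24% in these data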;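 also: 0% = enzyme with DMSO and 100% = wells lacking PAFAH1B2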
pPAFAH FP inh: pPAFAH (human) enzyme inhibition. Q13093. recombinant pPAFAH, FP-rhodamine probe fluorescence polarization. inhibition, % at 3.39 µM. 330,000 tested, 1.5% active;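 active = inhibition above the mean inhibition across the screen plus 3 SD, cut at about 25% in these data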;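 also: inhibitors block binding of the rhodamine activity-based probe so polarization drops; 0% = enzyme with DMSO and 100% = wells lacking pPAFAH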
The depositor's hits bear a star; / = not tested or not shown.

SMILES	RBBP9 inh	PAFAH1B3 FP inh	PAFAH2 FP inh	PAFAH1B2 FP inh	pPAFAH FP inh
Cc1ccccc1C1CC(=O)Oc2cc(O)ccc21 (stereo unspecified)	/	40.6*	40.1*	33.7*	32.0*
COC(=O)C1=C(C)N(Cc2ccc(C)cc2)C(=O)/C1=C\c1ccc(O)c(OC)c1	-0.1	2.4	-3.7	2.7	10.5
COCC(C)NC(=O)NC1(C(F)(F)F)Oc2ccc(Cl)cc2O1 (stereo unspecified)	-0.5	1.7	2.3	24.9*	-1.1
CCC(Oc1ccc2c(c1)C(=O)CC(C)(C)O2)C(=O)NCCN1CCCCCC1 (stereo unspecified)	-3.6	1.6	-1.5	1.9	4.2
Cc1ccc(C)c(NC(=O)COC(=O)Cc2ccsc2)c1	-10.8	-9.0	4.8	6.9	24.9*
O=S(=O)(NN=Cc1ccc(O)cc1O)c1cc(Cl)c(Cl)cc1Cl	/	0.2	-0.5	1.8	/
O=C(COC(=O)c1cc(S(=O)(=O)N2CCOCC2)ccc1O)NCc1ccc2c(c1)OCO2	/	-2.8	2.9	-0.2	/
COc1ccc(C(=O)/C=C/NCc2ccc(F)cc2)cc1OC	-8.9	11.2	3.5	3.8	5.5
Cc1ccccc1C(=O)c1cccn1CC(=O)NCc1ccc(Cl)cc1	2.5	10.1	5.7	30.6*	1.1
CCn1cc(CNC(=O)C2CCC(=O)N(C3CCCCCC3)C2)cn1 (stereo unspecified)	/	7.3	8.4	5.5	5.2
O=C(CS(=O)(=O)c1cn(Cc2ccc(Cl)cc2)c2ccccc12)N1CCCCC1	-8.0	-7.9	-2.5	28.2*	0.0
Cc1ccc(NCc2ccccc2O)cc1	-2.1	1.2	-2.2	4.4	3.8
O=C(CCC1CCCN(C(=O)c2ccc3c(c2)OCO3)C1)N1CCN(c2ccccn2)CC1 (stereo unspecified)	-9.9	4.5	-2.6	2.6	26.7*
COc1ccc(C2=CC(=O)C[C@H](c3ccc(OC)cc3)C2)cc1	/	8.2	4.3	0.6	0.9
CC(C)n1nnnc1SCC(=O)N1N=C(c2cccs2)CC1c1cccs1 (stereo unspecified)	/	11.9	-4.0	10.6	1.8
COc1ccc(CNC(=O)C(=O)NCC2OCCCN2S(=O)(=O)c2cccs2)cc1 (stereo unspecified)	/	0.2	4.8	27.4*	8.6
COCCSc1ccccc1C(=O)N1CCN(c2ccccc2OC)CC1	1.1	4.1	2.1	3.8	4.3
COc1cc2c(cc1NC(=O)C(C)NCc1ccccc1)oc1ccccc12 (stereo unspecified)	0.9	5.9	-6.7	-0.5	26.1*
CN(CC(=O)Nc1ccc(Cl)c(C(F)(F)F)c1)C(=O)CCCNC(=O)c1ccc(Cl)cc1	/	2.5	1.3	52.7*	30.6*
CCCCC1OC23CCCCC2C(C#N)(C#N)C1(C#N)C(=N)O3 (stereo unspecified)	-5.2	36.0*	41.4*	29.8*	16.9
COc1cc(C(=O)NC2CC(C)(C)NC(C)(C)C2)cc(OC)c1OC	1.5	7.2	-16.4	-1.0	-1.6
COc1cccc(NC(=O)Nc2cc(C(=O)O)ccc2N2CC3CC(C2)c2cccc(=O)n2C3)c1 (stereo unspecified)	/	8.4	8.5	6.9	33.9*
Cc1ccc(S(=O)(=O)N2[C@@H](c3ccc(F)cc3)C(C(=O)O)=CC[C@H]2c2cccs2)cc1	/	-8.2	0.2	29.7*	5.5
CCN(Cc1ccccc1)C(=O)COC(=O)c1cc(S(=O)(=O)Nc2ccccc2OC)ccc1O	/	6.7	20.9	32.2*	5.9
Cc1ccc(C)c(S(=O)(=O)N2CCN(C(=O)/C=C/c3ccco3)CC2)c1	/	9.5	4.4	0.3	29.9*
SMILES	RBBP9 inh	PAFAH1B3 FP inh	PAFAH2 FP inh	PAFAH1B2 FP inh	pPAFAH FP inh
COc1ccc(N2CCN(C(=O)NCc3ccc(C)cc3)CC2)cc1	/	-1.2	-24.8	1.5	-1.3
CC(C)(C)c1ccc(C(=O)CC(Sc2ccc(Cl)cc2)C(=O)O)cc1 (stereo unspecified)	-3.0	1.2	39.5*	83.4*	3.0
CCc1cccc(NC(=O)CN(C)S(=O)(=O)c2cnc[nH]2)c1	-2.6	9.2	-3.1	1.7	-0.5
CN(C)C(=O)C1C2NC(=S)N(c3ccc(Cl)cc3)C1(C)Oc1ccc(Cl)cc12 (stereo unspecified)	-5.2	9.9	1.0	3.4	-0.2
C[C@H](N)c1nnc(SCc2ccc(Cl)cc2Cl)o1	6.3	6.2	-5.5	11.8	1.7
CN(C(=O)c1cccc(NC(=O)Cc2ccc(NC(=O)C3CCN(S(=O)(=O)c4cccc([N+](=O)[O-])c4)CC3)cc2)c1)C1CCCCC1	/	-3.0	-15.1	-10.0	/
COc1ccc2oc(=O)c(-c3csc(Nc4ccc(O)cc4)n3)cc2c1	7.3	17.0	-5.2	8.2	29.1*
Cc1[nH]c2ccccc2c1SCc1nnc(SCc2ccccc2)n1C	-5.9	7.2	21.8	3.6	6.8

Screening data from PubChem BioAssay.
